These results are taken from ChEMBL document CHEMBL1131115, “Strategies to target kyotorphin analogues to the brain” (1998).

Where a SMILES comes first, the peptide text is derived from it.

The species entered for the test is Rattus norvegicus. Description: Compound was evaluated for brain targeted delivery system by Tail flick latency as an index of spinal cord mediated analgesia in rats. It is filed as functional. An outline of the steps: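 Male Sprague-Dawley rats, 250-300 g, housed singly at ~25 °C. Compounds in 0.2 mL propylene glycol:DMSO (2:1) given iv via tail vein, 0.0223 mmol/kg (equivalent to 7.5 mg/kg kyotorphin); dose-response range 0.0030-0.0223 mmol/kg. Tail-flick meter, beam set for 7-8 s baseline latency. Baseline 10 min pre-dose, then 15 min to 6 h. Six rats per group; mean ± SE, ANOVA.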
The compound `NC(=O)C1=CN(CCCC[C@H](NC(=O)[C@@H](N)Cc2ccc(O)cc2)C(=O)O)C=CC1` registered a Latency time of 10 s.
With `CC(C)CCCC(C)C1CCC2C3CC=C4CC(OC(=O)C(CCCC[n+]5cccc(C(N)=O)c5)NC(=O)[C@H](Cc5ccc(O)cc5)NC(=O)OC(C)(C)C)CCC4(C)C3CCC12C` (some centres not stated) the figure was 10 s.
`CC(C)CCCC(C)C1CCC2C3CC=C4CC(OC(=O)C(CCCCN)NC(=O)[C@H](Cc5ccc(O)cc5)NC(=O)OC(C)(C)C)CCC4(C)C3CCC12C` (some centres not stated) yielded a Latency time of 10 s.
For `CC(C)CCCC(C)C1CCC2C3CC=C4CC(OC(=O)C(CCCCN5C=CCC(C(N)=O)=C5)NC(=O)C(Cc5ccc(O)cc5)NC(=O)OC(C)(C)C)CCC4(C)C3CCC12C` (configuration not stated) the value was 26 s; for `CC(C)CCCC(C)C1CCC2C3CC=C4CC(OC(=O)C(CCCC[n+]5cccc(C(N)=O)c5)NC(=O)C(N)Cc5ccc(O)cc5)CCC4(C)C3CCC12C` (configuration not stated), 17 s.
Consider `NC(N)=NCCC[C@H](NC(=O)[C@@H](N)Cc1ccc(O)cc1)C(=O)O` [KYOTORPHIN], for which the Latency time is listed as 11 s.
For `NCCCC[C@H](NC(=O)[C@@H](N)Cc1ccc(O)cc1)C(=O)O` (H-Tyr-Lys-OH) the value was 11 s.
